Legend:
Assay type in all cases: functional
Candida albicans [1] = assay: Antifungal activity against Candida albicans ATCC 10231 after 12 hrs by broth-dilution method; conditions: ATCC 10231, 12 h
How it was run: (§1)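 Standardized ATCC strains were tested in triplicate by broth dilution. The panel comprised Gram-negative E. coli, Gram-positive B. subtilis and S. aureus, and the yeasts S. cerevisiae and C. albicans. Minimum inhibitory concentration was determined for the growth-inhibition lines. Minimum fungicidal concentration was determined for the fungicidal yeast lines.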

Candida albicans [2] = assay: Fungicidal activity against Candida albicans ATCC 10231 after 48 hrs by broth-dilution method; conditions: ATCC 10231, 48 h, read-out: MFC99.9; how it was run: as §1
Staphylococcus aureus = assay: Antibacterial activity against Staphylococcus aureus BAA-2313 after 12 hrs by broth-dilution method; conditions: BAA-2313, 12 h; how it was run: as §1
Bacillus spizizenii = assay: Antibacterial activity against Bacillus subtilis ATCC 6633 after 12 hrs by broth-dilution method; conditions: ATCC 6633, 12 h; how it was run: as §1
Escherichia coli = assay: Antibacterial activity against Escherichia coli ATCC 25922 after 12 hrs by broth-dilution method; conditions: ATCC 25922, 12 h; how it was run: as §1
Saccharomyces cerevisiae [3] = assay: Fungicidal activity against Saccharomyces cerevisiae ATCC 9763 after 48 hrs by broth-dilution method; conditions: ATCC 9763, 48 h, read-out: MFC99.9; how it was run: as §1
Saccharomyces cerevisiae [4] = assay: Antifungal activity against Saccharomyces cerevisiae ATCC 9763 after 12 hrs by broth-dilution method; conditions: ATCC 9763, 12 h; how it was run: as §1

O=C1[C@@H]2CCCN2C(=O)[C@H]2C[C@H](O)CN12
> 200 µg/mL: MIC (Candida albicans [1]) | MFC (Candida albicans [2]) | MIC (Staphylococcus aureus) | MIC (Bacillus spizizenii) | MIC (Escherichia coli) | MFC (Saccharomyces cerevisiae [3]) | MIC (Saccharomyces cerevisiae [4])

O=C(O)C[C@@H]1NC(=O)[C@@H]2CCCN2C1=O
> 200 µg/mL: MIC (Candida albicans [1]) | MFC (Candida albicans [2]) | MIC (Staphylococcus aureus) | MIC (Bacillus spizizenii) | MIC (Escherichia coli) | MFC (Saccharomyces cerevisiae [3]) | MIC (Saccharomyces cerevisiae [4])

C[C@@H](O)[C@H]1NC(=O)[C@@H]2CCCN2C1=O
> 200 µg/mL: MIC (Candida albicans [1]) | MFC (Candida albicans [2]) | MIC (Staphylococcus aureus) | MIC (Bacillus spizizenii) | MIC (Escherichia coli) | MFC (Saccharomyces cerevisiae [3]) | MIC (Saccharomyces cerevisiae [4])

O=C(O)CC[C@H]1NC(=O)[C@H]2CCCN2C1=O
> 200 µg/mL: MIC (Candida albicans [1]) | MFC (Candida albicans [2]) | MIC (Staphylococcus aureus) | MIC (Bacillus spizizenii) | MIC (Escherichia coli) | MFC (Saccharomyces cerevisiae [3]) | MIC (Saccharomyces cerevisiae [4])

O=C(O)CC[C@H]1NC(=O)[C@@H]2CCCN2C1=O
> 200 µg/mL: MIC (Candida albicans [1]) | MFC (Candida albicans [2]) | MIC (Staphylococcus aureus) | MIC (Bacillus spizizenii) | MIC (Escherichia coli) | MFC (Saccharomyces cerevisiae [3]) | MIC (Saccharomyces cerevisiae [4])

O=C1NCC(=O)N2CCC[C@H]12
> 200 µg/mL: MIC (Candida albicans [1]) | MFC (Candida albicans [2]) | MIC (Staphylococcus aureus) | MIC (Bacillus spizizenii) | MIC (Escherichia coli) | MFC (Saccharomyces cerevisiae [3]) | MIC (Saccharomyces cerevisiae [4])

C[C@@H]1NC(=O)[C@@H]2CCCN2C1=O
> 200 µg/mL: MIC (Candida albicans [1]) | MFC (Candida albicans [2]) | MIC (Staphylococcus aureus) | MIC (Bacillus spizizenii) | MIC (Escherichia coli) | MFC (Saccharomyces cerevisiae [3]) | MIC (Saccharomyces cerevisiae [4])

C[C@H]1NC(=O)[C@@H]2CCCN2C1=O
> 200 µg/mL: MIC (Candida albicans [1]) | MFC (Candida albicans [2]) | MIC (Staphylococcus aureus) | MIC (Bacillus spizizenii) | MIC (Escherichia coli) | MFC (Saccharomyces cerevisiae [3]) | MIC (Saccharomyces cerevisiae [4])

— ChEMBL document CHEMBL3792328, “Diketopiperazines from Costa Rican endolichenic fungus Colpoma sp. CR1465A” (2016)
